# Active and inactive are the calls of the source. The rule behind the calls is not given here.
# Key:
# [1] = test system: Mycobacterium tuberculosis; test: Down-regulation of HSP gene in Mycobacterium tuberculosis H37Rv at 2 times MIC90 after 4 hrs by microarray analysis; format: functional
# [2] = test system: Mycobacterium tuberculosis; test: Up-regulation of ATP synthase sub-units genes in Mycobacterium tuberculosis H37Rv at 2 times MIC90 after 4 hrs by microarray analysis; format: functional
# Escherichia coli = test: Antimicrobial activity against Escherichia coli ATCC 25922 at 200 uM incubated for 16 hrs; format: functional
# Mus musculus [3] = test: Hepatotoxicity in BALB/c mouse assessed as change in alkaline phosphatase level in plasma at 200 mg/kg, po qd administered via gavage after 10 days; format: toxicity, organism-based; details: in vivo, 240 h
# [4] = Apparent permeability from apical to basolateral side in human Caco2 cells by LC-MS/MS analysis; format: ADME, cell-based; details: caco-2
# Outline: (§1)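 Caco-2 monolayer permeability measured in both directions (apical-to-basolateral and basolateral-to-apical); result given as apparent permeability coefficient Papp in cm/s.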
# [5] = test system: Mycobacterium tuberculosis; test: Antitubercular activity against replicating stage Mycobacterium tuberculosis H37Rv ATCC 27294 after 7 days by Resazurin microtiter assay; format: functional; details: H37Rv ATCC 27294, 168 h
# Mus musculus [6] = test: Nephrotoxicity in BALB/c mouse assessed as change in urea level in blood at 200 mg/kg, po qd administered via gavage after 10 days; format: toxicity, organism-based; details: in vivo, 240 h
# Mus musculus [7] = test: Hepatotoxicity in BALB/c mouse assessed as change in aspartate aminotransferase level in plasma at 200 mg/kg, po qd administered via gavage after 10 days; format: toxicity, organism-based; details: in vivo, 240 h
# [8] = Apparent permeability from basolateral to apical side in human Caco2 cells by LC-MS/MS analysis; format: ADME, cell-based; details: caco-2; outline: as §1
# MRC5 = test: Cytotoxicity against human MRC5 cells assessed as reduction in cell viability after 24 hrs by fluorescence assay; format: cell-based; details: MRC5, 24 h
# Outline: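 MRC-5 human lung fibroblasts; cytotoxicity reported as IC50.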
# [9] = test system: Mycobacterium tuberculosis; test: Up-regulation of […] gene EF-G in Mycobacterium tuberculosis H37Rv at 2 times MIC90 after 4 hrs by microarray analysis; format: functional
# Mus musculus [10] = test: Toxicity in BALB/c mouse assessed as behavioral parameter changes (hippocratic screening) at 200 mg/kg, po qd administered via gavage after 10 days; format: organism-based; details: in vivo, 240 h
# Outline: (§2)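 Mice given one daily oral gavage dose of 200 mg/kg body weight for 10 days with daily behavioural monitoring (hippocratic screening); heart, lung, spleen, kidney and liver weights compared with controls by ANOVA and Dunnett's test, p < 0.05.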
# [11] = test system: Mycobacterium tuberculosis; test: Downregulation of hspR gene in Mycobacterium tuberculosis H37Rv at 2 times MIC90 after 4 hrs by microarray analysis; format: functional
# Cytochrome P450 2C8 = target: T1, Cytochrome P450 2C8 (Homo sapiens, UniProt P10632); test: Inhibition of CYP2C8 in human liver microsomes in presence of NADPH by LC-MS/MS analysis; format: ADME
# T1 sequence (P10632 whole entry): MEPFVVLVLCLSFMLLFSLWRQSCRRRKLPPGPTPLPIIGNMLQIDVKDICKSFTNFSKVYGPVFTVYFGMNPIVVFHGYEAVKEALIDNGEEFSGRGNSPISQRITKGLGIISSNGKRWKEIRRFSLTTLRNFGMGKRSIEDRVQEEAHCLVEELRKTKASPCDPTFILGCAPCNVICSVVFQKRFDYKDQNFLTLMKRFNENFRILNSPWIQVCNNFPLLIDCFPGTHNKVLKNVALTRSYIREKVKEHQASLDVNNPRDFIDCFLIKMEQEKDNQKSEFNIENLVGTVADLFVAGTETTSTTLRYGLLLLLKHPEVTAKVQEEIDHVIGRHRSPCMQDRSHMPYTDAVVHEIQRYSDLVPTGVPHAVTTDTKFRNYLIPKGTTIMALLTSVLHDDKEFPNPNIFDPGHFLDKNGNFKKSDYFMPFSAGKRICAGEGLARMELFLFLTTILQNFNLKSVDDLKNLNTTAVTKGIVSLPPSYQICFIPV
# [12] = Induction of nitric oxide release by Griess assay
# Outline: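 Griess assay: chemical detection of nitrite ions in solution as indicator of nitric oxide release.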
# [13] = Fraction unbound in human plasma at 5 uM by LC-MS/MS analysis; format: ADME, cell-free
# [14] = Chemical stability in PBS at pH 5.5 assessed as drug degradation after 10 hrs by HPLC-UV analysis; format: physicochemical; details: read-out: Drug degradation
# Mus musculus [15] = test: Toxicity in BALB/c mouse assessed as change in spleen weight at 200 mg/kg, po qd administered via gavage after 10 days; format: organism-based; details: in vivo, 240 h; outline: as §2
# [16] = test system: Mycobacterium tuberculosis; test: Growth inhibition of Mycobacterium tuberculosis H37Rv exposed to plasma from BALB/c mouse treated with 300 mg/kg, po administered through microemulsion vehicle as single oral dose per gavage after 1 hr by Resazurin microtiter assay; format: functional; details: read-out: GI
# Outline: (§3)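 The microemulsion was 10% cholesterol, 10% phosphatidylcholine/sodium oleate/polyoxyl 40 hydrogenated castor oil (3:6:8) and 80% phosphate buffer pH 7.4. Plasma taken at 0.3, 1, 2 or 4 h was tested by REMA for % Mtb growth inhibition, and plasma level was estimated against the in-vitro REMA MIC.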
# [17] = Stability of the compound in PBS assessed as parent compound remaining at pH 7.4 after 24 hrs by HPLC-UV analysis; format: physicochemical; details: read-out: Stability
# [18] = test system: Mycobacterium tuberculosis; test: Downregulation of htrA gene in Mycobacterium tuberculosis H37Rv at 2 times MIC90 after 4 hrs by microarray analysis; format: functional
# [19] = test system: Mycobacterium tuberculosis; test: Antitubercular activity against Mycobacterium tuberculosis H37Rv ATCC 27294 under normal pH 6.8 condition; format: functional
# [20] = test system: Mycobacterium tuberculosis; test: Bactericidal activity against Mycobacterium tuberculosis H37Rv ATCC 27294 assessed as colony forming units at 41.24 uM after 48 hrs by time kill analysis; format: functional
# Outline: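 Time–kill: H37Rv ATCC 27294 exposed to drug at 41.24 μM, alongside INH 0.72 μM, RMP 0.01 μM and MOX 0.88 μM; log10 CFU/mL followed over days. Counts are the mean of three independent assays, ± SD.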
# [21] = test system: Mycobacterium tuberculosis; test: Antitubercular activity against dormant stage Mycobacterium tuberculosis H37Rv ATCC 27294 incubated for 10 days in anaerobic condition followed by incubation for 28 hrs in ambient gaseous condition measured after day 11 by two fold serial dilution assay; format: functional
# [22] = n-Octanol/water partition coefficient, log P of the compound by HPLC analysis; format: physicochemical
# Outline: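 Log P from n-octanol/water partition coefficient determined by HPLC method.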
# Mus musculus [23] = test: Toxicity in BALB/c mouse assessed as change in heart weight at 200 mg/kg, po qd administered via gavage after 10 days; format: organism-based; details: in vivo, 240 h; outline: as §2
# Mus musculus [24] = test: Nephrotoxicity in BALB/c mouse assessed as change in kidney morphology at 200 mg/kg, po qd administered via gavage after 10 days by hematoxylin and eosin staining based analysis; format: toxicity, organism-based; details: in vivo, 240 h
# Outline: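 BALB/c mice dosed orally by gavage once daily at 200 mg/kg; liver and kidney sections stained with H&E and examined for tissue morphology.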
# [25] = test system: Mycobacterium tuberculosis; test: Antitubercular activity against Mycobacterium tuberculosis H37Rv ATCC 27294 in presence of 4% fetal bovine serum; format: functional
# [26] = test system: Mycobacterium tuberculosis; test: Growth inhibition of Mycobacterium tuberculosis H37Rv exposed to plasma from BALB/c mouse treated with 300 mg/kg, po administered through microemulsion vehicle as single oral dose per gavage after 0.3 hrs by Resazurin microtiter assay; format: functional; details: read-out: GI; outline: as §3
# Candida albicans = test: Antimicrobial activity against Candida albicans ATCC 10231 at 200 uM incubated for 48 hrs; format: functional
compound,measurement,setting,value
O=C(N/N=C/c1ccc2no[n+]([O-])c2c1)c1ccncc1,Activity,[1],Active
same,Activity,[2],Active
same,Activity,Escherichia coli,inactive
same,Activity,Mus musculus [3],Non-Toxic
same,Papp,[4],5.67 ×10⁻⁶ cm/s
same,MIC90,[5],1.1 to 5.84 µM
same,Activity,Mus musculus [6],Toxic
same,Activity,Mus musculus [7],Non-Toxic
same,Papp,[8],3.9 ×10⁻⁶ cm/s
same,IC50,MRC5,519 µM
same,Activity,[9],Active
same,Activity,Mus musculus [10],Non-Toxic
same,Activity,[11],Active
same,IC50,Cytochrome P450 2C8,> 20 µM
same,Activity,[12],inactive
same,fraction unbound at 5 µM,[13],0.465
same,degraded at 10 h,[14],20%
same,Activity,Mus musculus [15],Non-Toxic
same,inhibition in vivo at 300 mg/kg,[16],79%
same,remaining at 24 h,[17],75%
same,Activity,[18],Active
same,MIC90,[19],5.47 µM
same,Activity,[20],6.7 log10CFU/ml
same,MIC90,[21],6.62 µM
same,logP,[22],1.5
same,Activity,Mus musculus [23],Non-Toxic
same,Activity,Mus musculus [24],Non-Toxic
same,MIC90,[25],9.81 µM
same,inhibition in vivo at 300 mg/kg,[26],65.7%
same,Activity,Candida albicans,inactive

# Reference: ChEMBL document CHEMBL4028867, “Design, Synthesis, and Characterization of N-Oxide-Containing Heterocycles with in Vivo Sterilizing Antitubercular Activity” (J Med Chem, 2017)
